One data set addresses T1, CD38 (Homo sapiens, UniProt P28907).
T1 sequence (P28907 43-300 limits assumed): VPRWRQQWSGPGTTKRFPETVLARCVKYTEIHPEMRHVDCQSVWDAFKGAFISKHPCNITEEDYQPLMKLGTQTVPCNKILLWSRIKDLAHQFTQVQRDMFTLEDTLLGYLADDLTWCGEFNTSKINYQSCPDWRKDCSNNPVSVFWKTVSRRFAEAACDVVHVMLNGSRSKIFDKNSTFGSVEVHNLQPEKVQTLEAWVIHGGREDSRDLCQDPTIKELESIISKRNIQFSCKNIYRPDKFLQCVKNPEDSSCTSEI
Kind of data set: CD38 assay. Type of data set: biochemical. The method in brief:
(§1)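 Either CD38 (5 ng) or NPP5 (250 ng) was mixed with 50 µM test compound and 100 µM NAD+ as substrate. For CD38 the reaction buffer was 10 mM HEPES, pH 7.4.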

A further data set has as its target T2, NPP5 (Homo sapiens, UniProt Q9UJA9).
T2 sequence (Q9UJA9 25-431 limits assumed): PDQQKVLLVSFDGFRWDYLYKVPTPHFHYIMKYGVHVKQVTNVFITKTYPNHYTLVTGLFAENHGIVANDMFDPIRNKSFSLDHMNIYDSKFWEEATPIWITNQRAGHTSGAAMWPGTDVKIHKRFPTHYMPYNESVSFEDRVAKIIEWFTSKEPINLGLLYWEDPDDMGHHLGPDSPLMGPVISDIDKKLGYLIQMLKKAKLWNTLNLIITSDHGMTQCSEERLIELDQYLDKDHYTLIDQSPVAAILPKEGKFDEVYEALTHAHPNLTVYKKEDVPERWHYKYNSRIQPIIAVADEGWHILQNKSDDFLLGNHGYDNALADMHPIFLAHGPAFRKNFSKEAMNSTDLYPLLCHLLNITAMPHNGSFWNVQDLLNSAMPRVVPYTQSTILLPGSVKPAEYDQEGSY
Kind of data set: NPP5 assay. Type of data set: biochemical. A digest of the protocol:
as §1

The conditions of data set [1]: patients, peroral; cited from earlier work.
The next data set has as its system melanoma (MaMel65) cells. Kind of data set: Extracellular eATP hydrolysis on live melanoma cells. It is filed as cell-based, human. The settings on record: 1, 10, 100 µM, significant at 10 µM, 20 µM eATP.
In the next data set the test system is human PBMCs. Kind of data set: HPLC assay of AMPase activity. Type of data set: cell-based. The settings on record: 1-100 µM ceritinib; 1 µM eAMP. A digest of the protocol:
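PBMCs were isolated from buffy coats by density gradient. Cells (2×10^5) were pretreated with test compound (1, 10, 50, 100 µM) for 15 min at 37°C, then given 1 µM eATP (ATPase) or eAMP (AMPase) for 30 min at 37°C. Cells were removed and supernatants 10 kDa-filtered. Etheno-nucleotides were quantified by reversed-phase C8 HPLC (phosphate pH 6.0/methanol gradient; fluorescence 230/410 nm) against standards; singlets, n=2–3.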

For a further data set, the system named is TNBC (MDA-MB-231) cells. Kind of data set: Extracellular eATP hydrolysis on live TNBC cells. The settings on record: 1, 10, 100 µM, significant at 10 µM, 20 µM eATP. It is filed as cell-based, human.
A further data set has as its target T3, human CD39 (Homo sapiens, UniProt P49961).
T3 sequence (P49961 1-510): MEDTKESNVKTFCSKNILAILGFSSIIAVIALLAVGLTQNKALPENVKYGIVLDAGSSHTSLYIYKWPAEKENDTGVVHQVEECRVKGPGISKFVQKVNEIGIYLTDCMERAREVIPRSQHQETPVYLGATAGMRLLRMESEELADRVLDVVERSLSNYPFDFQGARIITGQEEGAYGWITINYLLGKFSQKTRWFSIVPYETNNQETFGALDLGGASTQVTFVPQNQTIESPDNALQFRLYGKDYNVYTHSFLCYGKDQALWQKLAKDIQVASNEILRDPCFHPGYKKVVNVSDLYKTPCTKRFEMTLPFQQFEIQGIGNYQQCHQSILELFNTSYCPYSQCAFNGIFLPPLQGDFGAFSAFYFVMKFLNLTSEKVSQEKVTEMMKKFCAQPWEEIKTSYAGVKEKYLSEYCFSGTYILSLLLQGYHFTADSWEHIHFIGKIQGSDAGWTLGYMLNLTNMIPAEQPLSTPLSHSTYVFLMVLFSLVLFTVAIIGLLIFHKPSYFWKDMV
Type of data set: biochemical. A digest of the protocol:
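CD39 came from human umbilical cord membranes (50.0 ng protein per well). Substrate was 50 µM ATP in 10 mM HEPES, 2 mM CaCl2, 1 mM MgCl2, pH 7.4, with ≤2% DMSO. Enzyme and test compound were preincubated 5 min at 37°C; reaction ran 15 min at 37°C. Malachite green/molybdate was added and A600 read after 20 min at 25°C, minus a heat-denatured enzyme blank. Screening was at 10 µM; curves spanned 0.1–300 µM; n=3.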

In data set [2] the test system is melanoma (Ma-Mel-65) cell membrane preparations. Kind of data set: Malachite green assay, ATP hydrolysis by melanoma cell membrane preparations. Type of data set: biochemical, human. The settings on record: increasing concentrations of ceritinib, 50 µM ATP. A digest of the protocol: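 Crude membranes came from ~90% confluent MDA-MB-231 or Ma-Mel-65 cells. Cells were homogenised in Tris/EDTA/saccharose/PMSF buffer, pH 7.4, and centrifuged at 1000 g, then 48,000 g for 1 h at 4°C. Pellets were washed and stored at −80°C in 50 mM Tris-HCl, pH 7.4. ATP hydrolysis (50 µM ATP, HEPES/Ca/Mg pH 7.4) was run with increasing test compound concentrations for 15 min at 37°C. Phosphate was read by malachite green (600 nm); triplicates, n=3.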

Where [3] appears, read: read-out: % inhibition at 50 µM.

Consider one compound from PMC9394215 (Journal for Immunotherapy of Cancer, 2022).

For the compound `Cc1cc(Nc2ncc(Cl)c(Nc3ccccc3S(=O)(=O)C(C)C)n2)c(OC(C)C)cc1C1CCNCC1` [ceritinib, Ceritinib], the values for the IC50 on CD38, on NPP5 and at human CD39 were over 50 µM, over 50 µM and 11.3 ± 0.8 µM, respectively. The inhibition at 50 µM on CD38 (setting [3]) came out at 19%; on NPP5 (setting [3]) it was 1%. Besides, the maximum plasma levels entry in data set [1] was “up to 1.4 µM”. Moreover, the “inhibition of hydrolysis of eATP added to live cells” value with melanoma (MaMel65) cells and in the data set with TNBC (MDA-MB-231) cells was “concentration-dependent inhibition” each time. In addition, the “effect on hydrolysis of eAMP by PBMCs” value with human PBMCs is “only a minor effect”. Moreover, at human CD39 (read-out: inhibition of human CD39), the inhibition at 10 µM is over 50%. Besides, the “ATPase activity of cancer cell membranes” value in data set [2] was “decreased significantly”.

As usually defined, the IC50 is the point on the concentration scale where inhibition reaches its midpoint. What is called inhibition is the percentage by which the read-out fell short of the control.
